Experimental findings from PubChem BioAssay are described below.

Each structure is given as a SMILES string. Unmarked numbers belong to inactive results.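 How the source made its calls: active means growth inhibition above 25% in both replicates, a cutoff set 3 SD above the mean; inconclusive means above 25% in only one replicate; inactive means the rest.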

The test in a line: OD615 S. cerevisiae growth inhibition, permissive medium, pilot counter-assay, permissive growth control for S. cerevisiae lifespan shortening project (AID 705). The note with it: OD615, 24 h, at 10 µM, stronger effect = higher value. In short, it runs like this: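 Material: engineered DeaD yeast; compound dosing: one dose 10 µM, DMSO 0.25% final; measure: yeast growth inhibition indicated by reduced 24 h OD615; detection: OD615 turbidity read; incubation: cells pre-grown 4 h, then 24 h compound exposure, 30 °C humidified; medium: permissive synthetic complete medium with raffinose and galactose carbon sources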
On to `Cn1c(=O)c2c(SCC(=O)N3CCN(c4ccccc4)CC3)nc(C3CC3)nc2n(C)c1=O`, for which the growth inhibition was 10.6%.
For the compound `CCOc1ccc(Nc2ncnc3c2cnn3-c2ccccc2)cc1`, the growth inhibition was -3.8%.
For `Cn1c(NC(=O)CCc2ccccc2)cc(=O)n(C)c1=O`, the growth inhibition was -8.68%.
In the case of `Cc1ccccc1Nc1ncnc2c1cnn2-c1ccccc1`, the growth inhibition is -4.67%.
The result for `CCOc1ccccc1Nc1cc(C)nc2nc(C)nn12` reads -11.9%.
The result for `CCOC(=O)CNC(=O)c1cn(CC(C)C)c(=O)c2cc(OC)c(OC)cc12` reads -5.46%; that for `COc1ccc2cc(S(=O)(=O)N3CCOCC3)ccc2c1`, -11.2%.
Turning to `COc1ccc(CCNc2nc(=O)[nH]nc2C)cc1OC`, the growth inhibition was -14.6%.
For the compound `Cc1ccc(Cn2nnc3c(=O)n(Cc4ccccc4C)cnc32)cc1`, the growth inhibition is 1.6%.
On to `O=C(NCc1ccco1)c1cnccn1`, for which the growth inhibition is 3.99%.
For the compound `Cc1cccc(OCC2=N/C(=C\N(C)C)C(=O)O2)c1`, the growth inhibition is -21.7%.
On to `CCSc1nnc(NC(=O)CSc2nc3c(c(=O)n2-c2ccccc2)SCC3)s1`, for which the growth inhibition is -6.26%.
Consider `Clc1ccc(OCc2nnc(-c3ccccc3Br)o2)c(Cl)c1`, for which the growth inhibition is -11.4%.
In the case of `O=C(COC(=O)c1ccccc1Oc1ccccc1)NCc1ccco1`, the growth inhibition is -7.67%.
For `CCNC(=O)c1c(C)nc2ccccn12`, the growth inhibition was 3.27%.
For the compound `CCCCC(CC)CNC(=O)c1cccs1` (stereo not given), the growth inhibition was 6.58%.
For the compound `O=C(Sc1nnc(-c2ccccc2)o1)N1c2ccccc2Sc2ccccc21`, the growth inhibition is 15.4%.
For the compound `Cc1c(-n2cc(C(=O)O)c(=O)c3cc(F)c(N4CCCC4)c(F)c32)c(=O)n(-c2ccccc2)n1C`, the growth inhibition is -5.81%.
On to `COc1ccc(N2CCN(S(=O)(=O)c3cccc4cccnc34)CC2)cc1`, for which the growth inhibition was -3.57%.
As for `CCN1CCN(CC(=O)Nc2ccc3c(c2)OCO3)C(=O)C1=O`, the growth inhibition is -18.6%.
The result for `CC(=O)Nc1ccc(C(=O)c2ccccc2)cc1` reads 8.43%; that for `Cn1c(=O)cc(N2CCCCC2)[nH]c1=O`, -15.3%.
Consider `Cc1csc2ncc(C(=O)NCc3ccccn3)c(=O)n12`, for which the growth inhibition was -10.9%.
Regarding `Cc1c(C(=O)NCc2ccccn2)sc2nc(-c3ccccc3)cn12`, the growth inhibition is 6.98%.
Take `O=C(CSc1ccc2nnc(-c3ccc(Cl)cc3)n2n1)N1CCN(c2ccccc2)CC1`: the growth inhibition is 20.5%.
The result for `O=S(=O)(NCCCN1CCN(c2ccccc2F)CC1)c1cccc2cccnc12` reads -1.96%.
As for `Cc1ccc2cc(CCNS(=O)(=O)c3ccc(F)cc3)c(=O)[nH]c2c1`, the growth inhibition is -11.5%.
The result for `COc1ccc(-n2c(Cc3cccn3C)nnc2SCC(=O)N2CCC(C)CC2)cc1` reads 4.99%; that for `CNc1oc(C)nc1S(=O)(=O)c1ccccc1`, -13.1%.
Regarding `Cc1c(Cl)cccc1NC(=O)CN1C(=O)CSc2ncccc21`, the growth inhibition was -2.14%.
Consider `O=C(CCN1CCc2ccccc2C1)Nc1ccccc1`, for which the growth inhibition was -6.32%.
With `COc1cc2c(cc1OC)C1=C(C#N)CN(C3CCCCC3)CN1CC2`, the growth inhibition was -11.3%.
The result for `O=C1CC(c2ccc(S(=O)(=O)NC3CC3)cc2)CN1` (stereo not given) reads -9.26%.
The result for `CCOC(=O)Cn1c(=O)oc2cc(S(=O)(=O)N3CCc4ccccc43)ccc21` reads -6.21%; that for `O=C1CC(c2ccco2)CC2=C1C1c3ccccc3C(=O)N1c1ccccc1N2` (stereo not given), -9.63%; that for `COc1ccc(Br)cc1C1CC(=O)N2CN(Cc3ccccc3)CSC2=C1C#N` (stereo not given), 4.47%.
As for `C=C(C)Cn1c(COc2ccccc2)nnc1SCC(=O)O`, the growth inhibition was -9.65%.
Regarding `Cc1onc(-c2ccccc2Cl)c1C(=O)OCn1nnc2ccccc2c1=O`, the growth inhibition was -5.29%.
In the case of `Cc1cc(NC(=O)CSc2nc3c(c(=O)n2-c2ccccc2)SC(C)C3)no1` (stereo not given), the growth inhibition was -3.02%.
`CCOc1ccc(C2CC(c3ccc(F)cc3)n3ncnc3N2)cc1` (stereo not given): the growth inhibition was 4.61%.
